Test system: MS2 coat protein
Test: apparent Kd, MS2 coat protein; higher = weaker binding; RNA-MaP array; FMN 200 µM where present
Procedure, shortened: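 Designs on Illumina sequencing-chip clusters, transcribed by stalled E. coli RNA polymerase, were exposed to SNAP-549-labelled MS2 coat protein in doubling steps from 0.7 or 1.5 nM up to 3 µM, without and then with constant ligand. The buffer held 100 mM Tris-HCl pH 7.5, 80 mM KCl, 4 mM MgCl2, BSA, DTT, yeast tRNA and Tween-20. Apparent Kd values are medians of filtered per-cluster binding-curve fits to green signal normalised to red-channel RNA signal and control-cluster median Fmax.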

[1] = designed as: OFF switch for flavin mononucleotide, no ligand
[2] = ligand present: flavin mononucleotide, designed as: OFF switch for flavin mononucleotide
[3] = designed as: ON switch for flavin mononucleotide, no ligand
[4] = ligand present: flavin mononucleotide, designed as: ON switch for flavin mononucleotide

| Sequence | apparent Kd [1] [nM] | apparent Kd [2] [nM] | apparent Kd [3] [nM] | apparent Kd [4] [nM] |
| --- | --- | --- | --- | --- |
| UGUGUGUGGCAGGAUAUGCAGGUAGUAGGACGGGUAGAAGGGUCUACAUGAGGAUCACCCAUGUGGCCGGUUGG | 16.8 | 18.1 |  |  |
| UCGCGGGUGCAGAAGGGAUAGGCCUAUUGUCGUGGUGUCCAAACUUAACAUGAGGAUCACCCAUGUCAGGAUAUGCCCACGCGA | 73.9 | 117 |  |  |
| AGAAACUACGAGAAGGACAUGUGGUCCUUCAGUUACAUGAGGAUCACCCAUGUAGGAUAUCGUAGUUUCAGGAUCGUGAGAUCC | 42 | 12.5 |  |  |
| AAUUGACACGUAGGAUAUCGCUCUAAUUUAACACGAGAAGGACGUACAUGAGGAUCACCCAUGUUAAAUGGUGUAGAUUAGUUG | 30.9 | 88 |  |  |
| GCAUUGAUAACAGGAUAUAUGUAUCCUACAUGAGGAUCACCCAUGUAGGUGAUCAGCCGCGAUAAGUAGAAGGGUUAUCAAUGC |  |  | 18 | 13.7 |
| UAGAGUCUUGAGGAUAUUGGUACGUACCGGUCCCAAGAAGGCGAGACAUGAGGAUCACCCAUGUGACCGUGAGC | 31.9 | 47.8 |  |  |
| AGGAGAAAUGUAGGAUAUGGGCGUAUAUAUGGGCAAAGCGCAUAUAUACGCCCAGAAGGACAUGAGGAUCACCCAUGUUUCCCU | 12.7 | 12.9 |  |  |
| UGGUACUAGGGAGGAUAUGGGAAGAUACAUGAGGAUCACCCAUGUUUACGAAUGCCGAGAGGCAACUAGAAGGCCCUAGUACCU |  |  | 315 | 19.5 |
| CCUCUACAUGAGGAUCACCCAUGUGAGGAUAUCUCGGAGCAGCCACUUAAGGCGCUCCAGAGAAGGCACGUGUA | 19.6 | 28.8 |  |  |
| GGAAAUCAUGUAGGAUAUGCAUGGCGAAGCUACGCAGAAGGACAUGAGGAUCACCCAUGUUAUAGCGUCCGAGAAAGGAUGCAA | 111 | 167 |  |  |
| UGCAUGGUAGGAUAUACGGAGCAUUAGGGUUUGUUAUGUGGACAUGAGGAUCACCCAUGUAGAAGGGCCGUGCU | 37.3 | 57.1 |  |  |
| GGCUGUCUCGCAGGAUAUGCUGAUCAGAAACUAGCAGAAGGGUGAUCCAGUCGAGGUUUGACAUGAGGAUCACCCAUGUGGAGU |  |  | 29.4 | 55.8 |
| GCUUGUGAAGGAUAUACUGGCGACAUGCGCUCGACACGCGCACAUGAGGAUCACCCAUGUAGAAGGUCAAACAU | 20.9 | 21.3 |  |  |
| CACAUUUUAACAGGAUAUGUAAGGUUGUUUAUUAUUGCAUUUACACUCAUUACAGAAGGGUUAUACAUGAGGAUCACCCAUGUG |  |  | 20.1 | 14.5 |
| CGCAAGUCAGGAUAUUCGACAGGUAAAUCAGUGGAUCAGAAGGAGAAGGGACAUGAGGAUCACCCAUGUAAGUA | 49.7 | 29.4 |  |  |
| ACAUGACAUGAGGAUCACCCAUGUGAGGAUAUGCGAAAAAAAUUUUUAAAAAAAAUUGGCAGAAGGCACAAAAU | 121 | 139 |  |  |
| UUGGACGUCGUAGGAUAUGUAGGAUACUCCUACAUGAGGAUCACCCAUGUUGACAUGGAGGACGGACAGAAGGACGGUGUCCAU |  |  | 60.5 | 5.72 |
| AAAGUGUGAGGAUAUCCUGGGCUGGGCCGGGAGGUUCGGUUGGAGAAGGCACAUGAGGAUCACCCAUGUAACGG | 62.7 | 53.4 |  |  |
| CCAGAGAUAUGAGGAUAUCGAGUGGAAUACACUCGAGAAGGCAUGUGAAAACAUGAGGAUCACCCAUGUGAUCAAUACUCUGGA |  |  | 176 | 27.7 |
| AAAACAGCGCGUCCCGCGCCAACUACAGAAGGCCAACAUGAGGAUCACCCAUGUACAAACUAGAUGGAGGAUAUGUAGGUUCUA |  |  | 6.35 | 4.5 |
| AAGAAGUCAGGAUAUCCAGCUCGUCACUUGCGUGAUGAGUUGGAGAAGGGACAUGAGGAUCACCCAUGUAAAGC | 47.9 | 45.7 |  |  |

| Sequence | apparent Kd [1] [nM] | apparent Kd [2] [nM] | apparent Kd [3] [nM] | apparent Kd [4] [nM] |
| --- | --- | --- | --- | --- |
| GGAAAACAUGAGGAUCACCCAUGUGAGGAUAUCGAUGUCCAGGGCCUGGUGCGGGACUCGAGAAGGCACUGGGA | 62.9 | 126 |  |  |
| CUCUCUGAUCGAGGAUAUCGAGCUUCCGCCCUUCGAGAAGGCGACAUGAGGAUCACCCAUGUAAGGAGGACACUCACUCACACG | 26.4 | 22.5 |  |  |
| GUGAAACAUGAGGAUCACCCAUGUGAGGAUAUGUUUUAGUACUGCAGACAGUACAUCUAUAGAAGGCACAAUGG | 38.9 | 70.7 |  |  |
| UGAACAAUGUAGAAGGCCCACAUUUAUAUGUAGGGAGGAUAUACAUGAGGAUCACCCAUGUAAAGAGCAAGAGGAUUUGACAGA | 9.49 | 17.6 |  |  |
| GGAUAGGACAGAGGAUAUACGUGCUAGAGAUACUAGCAAAAUAUCCUCACAUGAGGAUCACCCAUGUAGAAGGCUGUCCUAUCG | 18.1 | 79 |  |  |
| CGCUGGUGAGGAUAUGGGUGUGGUUACAUGAGGAUCACCCAUGUGGUGUCGCGCGUGGGUCCAGAAGGCGCGGGUG | 246 | 170 |  |  |
| UUAUACGUUGAGGAUAUGCGAAUAAGUAUAGUUGCAGAAGGCGAUACAUGAGGAUCACCCAUGUUCAUGGACAU | 126 | 180 |  |  |
| CCUUUGUCAGGAUAUCGAAAAGGGAGGCCAAAGGCCUCCGGUGAGAAGGGACAUGAGGAUCACCCAUGUGAAAA | 77.3 | 383 |  |  |
| UUGGACGUCGUAGGAUAUGUAGGAUAUUCCUACAUGAGGAUCACCCAUGUUGACAUGGAAGAAGGACAGGAGGACGAUGUCCAU |  |  | 346 | 7.82 |
| GAUUCGGGAGGAUAUACAUGAGGAUCACCCAUGUGUUUUUUGUGUGUUAUGUUAUCGUGUAGAAGGUUUGGGUC | 144 | 203 |  |  |
| UUUAAUCGAAACAUGAGGAUCACCCAUGUGUUGUAAUUAACAUAGGAUAUUUGUAUACUUUUAUAAGAGAAGGAUGAUAAUACU |  |  | 21.2 | 15.8 |
| AGCCUGCUGCGAGGAUAUCAACUAAAGGGUCCGAUUUCCGAGCGGAACAUGAGGAUCACCCAUGUUGAGAAGGCGCGAGUAUAG | 25.6 | 182 |  |  |
| GCCUGCCGUGGCACGGUAGCACCGGAGGAUAUCCGCGUCGGUCAUGACAUGAGGAUCACCCAUGUGGAGAAGGCUGGUUUGUCC | 10.8 | 21.2 |  |  |
| GGUGCGUGUAAAGGAUAUAUGUACUGAGAGGACAUAGAAGGUUACAUGAGGAUCACCCAUGUAGGAAGCGAAAGUUAUCACGUG | 11.7 | 25.3 |  |  |
| ACCAGGGAUUCAGGAUAUAUUAGCCGAGGCCGCGUAGAAGGGAAAUCCUGACAUGAGGAUCACCCAUGUCGACCCGCCUUCCAC |  |  | 22.8 | 24.2 |
| GUCAGCUCGUGAGGAUAUACAACACUGCUUCGGCAGUGUAUUAAGAUCACAUGAGGAUCACCCAUGUAGAAGGCUCGAGCUGAU | 14.6 | 271 |  |  |
| AAAAGGUGAGGAUAUACAUGAGGAUCACCCAUGUAGAAAGGAAGUGUAAAAAAAAAGUGUAGAAGGCAUCAUGA | 58.7 | 60.6 |  |  |
| UUUGGUUUGCGAGGAUAUGCUUUUAGUAAGUUAGCAGAAGGCGCGUUACAUAGAACCUCUUGUUACAUGAGGAUCACCCAUGUU | 88.2 | 95 |  |  |
| ACAUGAGGAUCACCCAUGUGGACAUAGGAUAUUGGUGAUCAGGCGUGUUAUACAGGAUAGGUCUGCGAGAAGGGUGUGCGUUGC |  |  | 406 | 218 |
| CAGCGAUAGCUAAAGUAUCUAUCAGAGGAUAUUUAUGAAACAUGAGGAUCACCCAUGUGACACUGGGAGAAGGCUGAUAGAUAG |  |  | 10.1 | 5.25 |
| GCGUAUAUAUGAUUUAUAAAACAGUCAGAAGGUGAGAAGACGACAUGAGGAUCACCCAUGUUAUUCAAGGAUAUGAUAAUGCGC |  |  | 13.1 | 7.74 |

From the EternaBench riboswitch data
